Assay results: ChEMBL document CHEMBL3286131, “Design, synthesis and systematic evaluation of cytotoxic 3-heteroarylisoquinolinamines as topoisomerases inhibitors” (Eur J Med Chem, 2014)
Several values for one entry are separate records, joined by “and”; a condition that tells them apart may be missing. Equal values may be shown once.

Tests used:
[1] = Cytotoxicity against human HCT15 cells after 2 days; format: functional, cell-based, HCT-15
How it was run: (§1)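 Cells seeded at 2-4 × 10^4 per well in medium with 10% FBS and incubated overnight at 37 °C, 5% CO2. Graded compound concentrations added on day 2. CCK-8 reagent added on day 4 for a further 4 h, absorbance read at 450 nm. IC50 from a four-parameter logistic fit; mean ± S.D. of three experiments run in triplicate.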

[2] = tested on: T47D; assay: Cytotoxicity against human T47D cells after 2 days; format: functional, cell-based; how it was run: as §1
[3] = tested on: HeLa; assay: Cell cycle arrest in human HeLa cells assessed as accumulation at G2/M phase phase at 25 uM after 24 hrs using […] by flow cytometry analysis relative to control; format: functional
How it was run: (§2)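 HeLa cells exposed to graded compound concentrations for 24 h, harvested by centrifugation, PBS-washed twice, fixed overnight on ice in 70% ethanol. Stained with 10 μg/mL propidium iodide plus 0.5 mg/mL RNase and 0.1% Triton X-100 in PBS, 30 min at 37 °C in the dark. Flow cytometry gates: sub-G0/G1, G0/G1, S, G2/M.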

[4] = tested on: DU-145; assay: Cytotoxicity against human DU145 cells after 2 days; format: functional, cell-based; how it was run: as §1
[5] = tested on: HeLa; assay: Cell cycle arrest in human HeLa cells assessed as accumulation at G2/M phase phase at 50 uM after 24 hrs using […] by flow cytometry analysis relative to control; format: functional; how it was run: as §2
[6] = tested on: HeLa; assay: Cell cycle arrest in human HeLa cells assessed as accumulation at G2/M phase phase at 5 uM after 24 hrs using ethidium bromide staining by flow cytometry analysis relative to control; format: functional; settings: in the assay text read “propidium iodide staining” for “ethidium bromide staining”; how it was run: as §2
[7] = tested on: HeLa; assay: Cell cycle arrest in human HeLa cells assessed as accumulation at S phase phase at 25 uM after 24 hrs using […] by flow cytometry analysis relative to control; format: functional; how it was run: as §2
[8] = tested on: HeLa; assay: Cell cycle arrest in human HeLa cells assessed as accumulation at G0/G1 phase phase at 25 uM after 24 hrs using […] by flow cytometry analysis relative to control; format: functional; how it was run: as §2
[9] = Cytotoxicity against human MCF10A cells after 2 days; format: cell-based, MCF-10A; how it was run: as §1
[10] = tested on: HeLa; assay: Cell cycle arrest in human HeLa cells assessed as accumulation at sub-G0/G1 phase at 25 uM after 24 hrs using […] by flow cytometry analysis relative to control; format: functional; how it was run: as §2
[11] = tested on: HeLa; assay: Cell cycle arrest in human HeLa cells assessed as accumulation at S phase phase at 50 uM after 24 hrs using […] by flow cytometry analysis relative to control; format: functional; how it was run: as §2
[12] = tested on: HeLa; assay: Cell cycle arrest in human HeLa cells assessed as accumulation at G0/G1 phase phase at 5 uM after 24 hrs using ethidium bromide staining by flow cytometry analysis relative to control; format: functional; settings: in the assay text read “propidium iodide staining” for “ethidium bromide staining”; how it was run: as §2
[13] = tested on: HeLa; assay: Cell cycle arrest in human HeLa cells assessed as accumulation at G2/M phase phase at 10 uM after 24 hrs using ethidium bromide staining by flow cytometry analysis relative to control; format: functional; settings: in the assay text read “propidium iodide staining” for “ethidium bromide staining”; how it was run: as §2
[14] = tested on: HeLa; assay: Cell cycle arrest in human HeLa cells assessed as accumulation at sub-G0/G1 phase at 10 uM after 24 hrs using ethidium bromide staining by flow cytometry analysis relative to control; format: functional; settings: in the assay text read “propidium iodide staining” for “ethidium bromide staining”; how it was run: as §2
[15] = tested on: HeLa; assay: Cell cycle arrest in human HeLa cells assessed as accumulation at S phase phase at 5 uM after 24 hrs using ethidium bromide staining by flow cytometry analysis relative to control; format: functional; settings: in the assay text read “propidium iodide staining” for “ethidium bromide staining”; how it was run: as §2
[16] = tested on: HeLa; assay: Cell cycle arrest in human HeLa cells assessed as accumulation at S phase phase at 10 uM after 24 hrs using ethidium bromide staining by flow cytometry analysis relative to control; format: functional; settings: in the assay text read “propidium iodide staining” for “ethidium bromide staining”; how it was run: as §2
[17] = tested on: HeLa; assay: Cell cycle arrest in human HeLa cells assessed as accumulation at G0/G1 phase phase at 10 uM after 24 hrs using ethidium bromide staining by flow cytometry analysis relative to control; format: functional; settings: in the assay text read “propidium iodide staining” for “ethidium bromide staining”; how it was run: as §2
[18] = tested on: HeLa; assay: Cell cycle arrest in human HeLa cells assessed as accumulation at G0/G1 phase phase at 50 uM after 24 hrs using […] by flow cytometry analysis relative to control; format: functional; how it was run: as §2
[19] = tested on: HeLa; assay: Cell cycle arrest in human HeLa cells assessed as accumulation at sub-G0/G1 phase at 50 uM after 24 hrs using […] by flow cytometry analysis relative to control; format: functional; how it was run: as §2
[20] = biological target: DNA topoisomerase 2-alpha (Homo sapiens) (UniProt P11388); assay: Inhibition of human DNA topoisomerase-2a-mediated relaxation of supercoiled DNA pBR322 at 100 uM after 4 hrs using ethidium bromide staining by agarose gel electrophoresis analysis
How it was run: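 Supercoiled pBR322 (200 ng) incubated with human topo IIα (1 unit) ± compound for 30 min at 30 °C. Buffer: 10 mM Tris-HCl pH 7.9, 50 mM NaCl, 50 mM KCl, 5 mM MgCl2, 1 mM EDTA, 1 mM ATP, BSA. Stopped with EDTA. 1% agarose gel run at 25 V for 4 h in TAE, ethidium bromide stain, supercoiled DNA quantified by UV imaging.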

[21] = biological target: T1, DNA topoisomerase 1 (Homo sapiens) (UniProt P11387); assay: Inhibition of recombinant human DNA topoisomerase-1-mediated relaxation of supercoiled DNA pBR322 at 100 uM after 7 hrs using ethidium bromide staining by agarose gel electrophoresis analysis
T1 sequence (whole entry): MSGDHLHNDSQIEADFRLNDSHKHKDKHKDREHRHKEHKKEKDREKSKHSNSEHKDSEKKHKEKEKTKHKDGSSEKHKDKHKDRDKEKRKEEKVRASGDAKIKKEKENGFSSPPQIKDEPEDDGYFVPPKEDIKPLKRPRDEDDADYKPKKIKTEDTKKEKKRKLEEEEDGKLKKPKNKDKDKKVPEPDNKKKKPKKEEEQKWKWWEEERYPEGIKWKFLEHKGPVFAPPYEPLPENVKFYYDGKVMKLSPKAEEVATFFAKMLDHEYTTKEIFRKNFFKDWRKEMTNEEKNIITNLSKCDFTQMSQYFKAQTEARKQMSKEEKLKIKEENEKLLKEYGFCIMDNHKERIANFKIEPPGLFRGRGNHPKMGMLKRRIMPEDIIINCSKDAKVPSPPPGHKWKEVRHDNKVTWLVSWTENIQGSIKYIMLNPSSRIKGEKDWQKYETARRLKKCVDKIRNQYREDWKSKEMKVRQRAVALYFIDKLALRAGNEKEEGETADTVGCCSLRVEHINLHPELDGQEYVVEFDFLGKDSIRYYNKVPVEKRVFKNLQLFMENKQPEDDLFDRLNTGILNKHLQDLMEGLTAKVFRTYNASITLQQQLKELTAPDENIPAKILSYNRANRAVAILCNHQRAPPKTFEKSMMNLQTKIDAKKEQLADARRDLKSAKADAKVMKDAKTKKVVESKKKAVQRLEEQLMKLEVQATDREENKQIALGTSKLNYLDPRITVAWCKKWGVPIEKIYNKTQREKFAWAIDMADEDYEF
How it was run: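 pBR322 (100 ng) incubated with recombinant human topo I (0.4 units) ± compound for 30 min at 37 °C. Buffer: 10 mM Tris-HCl pH 7.9, 150 mM NaCl, 0.1% BSA, 1 mM spermidine, 5% glycerol. Quenched with sarcosyl stop solution. 1% agarose gel run at 15 V for 7 h in TAE, ethidium bromide stain, supercoiled DNA quantified under UV.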

DNA topoisomerase 2-alpha (Homo sapiens), sequence (P11388 whole entry): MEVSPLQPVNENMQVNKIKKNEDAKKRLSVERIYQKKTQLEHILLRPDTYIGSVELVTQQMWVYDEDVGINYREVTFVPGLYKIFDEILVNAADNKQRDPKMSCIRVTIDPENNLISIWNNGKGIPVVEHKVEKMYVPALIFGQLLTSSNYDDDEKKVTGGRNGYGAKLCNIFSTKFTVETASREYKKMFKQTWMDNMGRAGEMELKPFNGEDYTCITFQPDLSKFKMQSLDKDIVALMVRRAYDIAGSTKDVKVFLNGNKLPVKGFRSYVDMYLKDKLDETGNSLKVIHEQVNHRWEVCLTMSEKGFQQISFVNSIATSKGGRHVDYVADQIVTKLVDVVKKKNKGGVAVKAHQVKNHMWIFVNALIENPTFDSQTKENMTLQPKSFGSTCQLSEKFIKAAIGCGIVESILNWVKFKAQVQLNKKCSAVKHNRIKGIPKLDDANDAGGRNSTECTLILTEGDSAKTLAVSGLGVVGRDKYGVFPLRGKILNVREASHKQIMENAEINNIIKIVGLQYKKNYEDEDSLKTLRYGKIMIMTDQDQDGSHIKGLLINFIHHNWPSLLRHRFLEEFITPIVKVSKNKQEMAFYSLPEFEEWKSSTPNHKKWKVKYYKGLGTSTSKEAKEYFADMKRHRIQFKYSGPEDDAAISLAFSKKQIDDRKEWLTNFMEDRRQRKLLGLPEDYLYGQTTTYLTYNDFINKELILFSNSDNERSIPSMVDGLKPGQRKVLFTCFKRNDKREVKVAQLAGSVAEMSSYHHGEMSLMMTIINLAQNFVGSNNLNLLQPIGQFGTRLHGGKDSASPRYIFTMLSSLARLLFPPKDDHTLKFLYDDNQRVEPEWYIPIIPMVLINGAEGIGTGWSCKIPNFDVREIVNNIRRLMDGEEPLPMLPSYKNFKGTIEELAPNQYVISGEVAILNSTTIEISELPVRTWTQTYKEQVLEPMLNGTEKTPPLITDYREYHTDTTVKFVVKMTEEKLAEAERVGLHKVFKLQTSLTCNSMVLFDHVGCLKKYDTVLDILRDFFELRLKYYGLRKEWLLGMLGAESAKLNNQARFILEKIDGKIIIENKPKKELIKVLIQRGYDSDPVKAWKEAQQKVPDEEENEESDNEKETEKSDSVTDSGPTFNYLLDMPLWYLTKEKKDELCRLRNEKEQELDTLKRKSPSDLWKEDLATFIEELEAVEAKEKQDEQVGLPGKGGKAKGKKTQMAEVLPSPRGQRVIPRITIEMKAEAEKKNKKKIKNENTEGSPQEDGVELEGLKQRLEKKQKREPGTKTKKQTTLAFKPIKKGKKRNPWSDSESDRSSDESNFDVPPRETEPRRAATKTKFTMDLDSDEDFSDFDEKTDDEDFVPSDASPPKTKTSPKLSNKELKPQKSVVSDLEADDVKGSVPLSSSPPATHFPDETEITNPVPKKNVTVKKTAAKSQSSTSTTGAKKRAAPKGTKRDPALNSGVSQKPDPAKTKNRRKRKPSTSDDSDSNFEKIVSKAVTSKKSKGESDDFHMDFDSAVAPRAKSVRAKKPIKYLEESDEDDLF

| SMILES | IC50 ([1]; hct-15) | IC50 ([2]; t47d) | IC50 ([4]; Homo sapiens, DU-145, 48 h) | IC50 ([9]; Homo sapiens, MCF-10A, 48 h) | IC50 ([1]; Homo sapiens, HCT-15, 48 h) | IC50 ([2]; Homo sapiens, T47D, 48 h) | also measured |
| --- | --- | --- | --- | --- | --- | --- | --- |
| c1csc(-c2cc3ccccc3c(N3CCCCC3)n2)c1 [listing 1 of 2 here] | 1.04 µM | 7.26 µM |  |  |  |  |  |
| c1csc(-c2cc3ccccc3c(N3CCNCC3)n2)c1 | 1.25 µM | 9.53 µM |  |  |  |  | Activity [3]: 14.88%; IC50 ([4]; du-145): 17.6 µM; Activity [5]: 0.72%; Activity [6]: 16.28%; Activity [7]: 8.71%; Activity [8]: 67.7%; IC50 ([9]; mcf-10a): 44.1 µM; Activity [10]: 1.77%; Activity [11]: 1.16%; Activity [12]: 59.83%; Activity [13]: 16.57%; Activity [14]: 1.85%; Activity [15]: 13.11%; Activity [16]: 12.03%; Activity [17]: 61.34%; Activity [18]: 4.52%; Activity [19]: 90.21% |
| c1csc(-c2cc3ccccc3c(N3CCCCC3)n2)c1 [listing 2 of 2 here] | 3.61 µM | 3.22 µM | > 50 µM | > 50 µM |  |  |  |
| c1csc(-c2cc3ccccc3c(N3CCOCC3)n2)c1 [listing 1 of 2 here] |  |  | 47 µM |  | 14.7 µM | 14.8 µM |  |
| Cc1ccc2cc(-c3cccs3)nc(N3CCCN(C)CC3)c2c1 |  |  | 14.7 µM | 20.6 µM | 1.5 µM | 1.32 µM | inhibition [20]: 8%; inhibition [21]: 18.3% |
| Cc1ccc2c(N3CCN(C)CC3)nc(-c3cccs3)cc2c1 [listing 1 of 2 here] | 4.37 µM |  | 33 µM | 13.3 µM |  | 9.35 µM |  |
| c1csc(-c2cc3ccccc3c(N3CCOCC3)n2)c1 [listing 2 of 2 here] | 21.3 µM | 24.4 µM |  | > 50 µM |  |  | IC50 ([4]; du-145): > 50 µM |
| Cc1ccc2cc(-c3cccs3)nc(N3CCCCC3)c2c1 | 0.89 µM | 3.02 µM |  |  |  |  |  |
| Cc1ccc2cc(-c3cccs3)nc(N3CCOCC3)c2c1 |  |  | 47.3 µM | 35.6 µM | 7.58 µM | 6.38 µM |  |
| Cc1ccc2c(N3CCOCC3)nc(-c3cccs3)cc2c1 |  |  | > 50 µM |  | 7.58 µM | 6.76 µM | IC50 ([9]; mcf-10a): > 50 µM |
| COc1cc([C@@H]2c3cc4c(cc3[C@@H](O[C@@H]3O[C@@H]5CO[C@@H](C)O[C@H]5[C@H](O)[C@H]3O)[C@H]3COC(=O)[C@H]23)OCO4)cc(OC)c1O [ETOPOSIDE] |  |  |  | 12.2 µM | 9.45 µM | 2.57 µM |  |
| CCN1CCN(c2nc(-c3cccs3)cc3ccccc23)CC1 |  |  |  |  |  |  | inhibition [20]: 3.2% and 9.1%; inhibition [21]: 2.6% and 15% |
| CCN1CCN(c2nc(-c3cccs3)cc3cc(C)ccc23)CC1 |  |  |  |  |  |  | inhibition [20]: 0%; inhibition [21]: 0% |
| Cc1ccc2c(N3CCN(C)CC3)nc(-c3cccs3)cc2c1 [listing 2 of 2 here] |  | 18.4 µM |  |  | 3.19 µM |  | IC50 ([4]; du-145): 40 µM; IC50 ([9]; mcf-10a): 14.9 µM |
| Cc1ccc2c(N3CCCCC3)nc(-c3cccs3)cc2c1 | 5.45 µM | 2.56 µM | > 50 µM | > 50 µM |  |  |  |
| CN1CCN(c2nc(-c3cccs3)cc3ccccc23)CC1 |  |  |  |  |  |  | inhibition [20]: 0%; inhibition [21]: 80.8% and 97.5% |
